Measurements reported in ChEMBL document CHEMBL4392864, “Diketopiperazine-Type Alkaloids from a Deep-Sea-Derived Aspergillus puniceus Fungus and Their Effects on Liver X Receptor α” (J Nat Prod, 2019).
Active and inactive are the calls of the source. No cut-off for these calls is given here.

Assays:
[1] = biological target: T1, Tyrosine-protein phosphatase non-receptor type 2 (Homo sapiens) (UniProt P17706); test: (§1) Inhibition of recombinant human TCPTP expressed in Escherichia coli […] preincubated for 15 mins followed by substrate addition and measured after 60 mins
T1 sequence (whole entry): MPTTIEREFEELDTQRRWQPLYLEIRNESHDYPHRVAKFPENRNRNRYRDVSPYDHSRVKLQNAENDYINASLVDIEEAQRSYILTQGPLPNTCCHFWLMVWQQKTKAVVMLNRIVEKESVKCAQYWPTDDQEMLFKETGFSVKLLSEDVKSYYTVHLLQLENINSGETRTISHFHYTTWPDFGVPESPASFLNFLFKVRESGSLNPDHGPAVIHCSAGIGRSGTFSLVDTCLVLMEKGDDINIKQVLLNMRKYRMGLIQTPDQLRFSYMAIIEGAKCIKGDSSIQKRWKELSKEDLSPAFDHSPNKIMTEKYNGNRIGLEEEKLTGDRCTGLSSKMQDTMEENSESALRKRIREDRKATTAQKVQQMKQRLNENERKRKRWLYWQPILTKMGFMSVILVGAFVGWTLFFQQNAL
In short: (§2)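 Recombinant human phosphatases were expressed in E. coli and purified. Enzyme and compound were preincubated for 15 min at room temperature in pH 6.5 buffer (50 mM HEPES, 100 mM NaCl, 1 mM EDTA, 1 mM DTT). Buffer containing 50 mM pNPP was then added and the mix incubated for 60 min at 37 °C. Product p-nitrophenol was read at 405 nm. Assays were run in triplicate and IC50 derived.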

Curvularia australiensis = test: Antifungal activity against Curvularia australiensis BY01 assessed as growth inhibition at 0.6 mM measured after 48 hrs by microbroth dilution method; type: functional; conditions: BY01, 48 h, read-out: GI
In short: (§3)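 Fungi were grown on PDA plates for 6−8 days at 30 °C, then the mycelia were moved into PD medium and filtered through cotton to give a spore suspension. Each well held PD medium, sample from a 10 mg/mL DMSO stock at about 0.6 mM, and spores (1 × 10^6 CFU). DMSO served as the negative control. OD600 was read at 0 and 48 h at 28 °C and percent growth inhibition calculated.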

[2] = biological target: Tyrosine-protein phosphatase non-receptor type 6 (Homo sapiens, UniProt P29350); test: Inhibition of recombinant human SHP1 expressed in Escherichia coli […] preincubated for 15 mins followed by substrate addition and measured after 60 mins; in short: as §2
Chain of Tyrosine-protein phosphatase non-receptor type 6 (P29350 whole entry): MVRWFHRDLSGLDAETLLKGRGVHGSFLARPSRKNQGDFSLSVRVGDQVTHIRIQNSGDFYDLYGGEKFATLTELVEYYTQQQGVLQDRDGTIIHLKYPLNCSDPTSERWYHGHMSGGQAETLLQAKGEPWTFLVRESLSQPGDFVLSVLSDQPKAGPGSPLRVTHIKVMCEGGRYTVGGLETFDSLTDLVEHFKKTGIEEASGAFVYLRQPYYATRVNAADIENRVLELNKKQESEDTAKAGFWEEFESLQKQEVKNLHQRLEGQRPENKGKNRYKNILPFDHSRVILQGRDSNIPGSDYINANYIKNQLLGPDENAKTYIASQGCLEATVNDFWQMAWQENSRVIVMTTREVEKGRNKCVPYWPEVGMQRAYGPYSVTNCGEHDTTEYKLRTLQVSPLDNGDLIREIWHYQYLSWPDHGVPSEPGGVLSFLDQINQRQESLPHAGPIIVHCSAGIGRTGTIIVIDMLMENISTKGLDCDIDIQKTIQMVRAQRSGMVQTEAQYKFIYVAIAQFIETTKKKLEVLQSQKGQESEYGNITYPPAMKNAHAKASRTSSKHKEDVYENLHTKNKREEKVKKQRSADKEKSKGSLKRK

[3] = biological target: Indoleamine 2,3-dioxygenase 1 (Homo sapiens, UniProt P14902); test: Inhibition of recombinant human IDO1 expressed in Escherichia coli […] preincubated for 15 mins followed by substrate addition and measured after 60 mins
[4] = biological target: T2, Oxysterols receptor LXR-alpha (Homo sapiens, UniProt Q13133); test: Transactivation of recombinant GAL4-fused human LXRalpha LBD (163 to 447 residues) expressed in human L02 cells measured after 24 hrs by luciferase reporter gene assay; type: cell-based
T2 sequence (Q13133 whole entry): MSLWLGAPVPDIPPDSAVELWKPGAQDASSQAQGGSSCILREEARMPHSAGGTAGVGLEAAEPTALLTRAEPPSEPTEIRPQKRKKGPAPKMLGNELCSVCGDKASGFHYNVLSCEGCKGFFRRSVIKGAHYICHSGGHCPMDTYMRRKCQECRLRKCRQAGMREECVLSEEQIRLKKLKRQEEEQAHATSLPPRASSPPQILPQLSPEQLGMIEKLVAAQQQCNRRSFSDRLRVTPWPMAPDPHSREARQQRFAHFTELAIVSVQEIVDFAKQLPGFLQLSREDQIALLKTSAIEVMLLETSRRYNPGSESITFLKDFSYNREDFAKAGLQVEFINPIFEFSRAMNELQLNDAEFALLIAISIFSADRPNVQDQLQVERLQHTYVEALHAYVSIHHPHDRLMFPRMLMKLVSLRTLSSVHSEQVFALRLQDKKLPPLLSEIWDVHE

Fusarium oxysporum = test: Antifungal activity against Fusarium oxysporum HNM 1003 assessed as growth inhibition at 0.6 mM measured after 48 hrs by microbroth dilution method; type: functional; conditions: HNM 1003, 48 h, read-out: GI; in short: as §3
Pyricularia oryzae = test: Antifungal activity against Pyricularia oryzae HNM 1003 assessed as growth inhibition at 0.6 mM measured after 48 hrs by microbroth dilution method; type: functional; conditions: HNM 1003, 48 h, read-out: GI
[5] = tested on: Colletotrichum gloeosporioides; test: Antifungal activity against Colletotrichum gloeosporioides HNM 1003 assessed as growth inhibition at 0.6 mM measured after 48 hrs by microbroth dilution method; type: functional; conditions: HNM 1003, 48 h, read-out: GI; in short: as §3
[6] = biological target: L-lactate dehydrogenase A chain (Homo sapiens) (UniProt P00338); test: Inhibition of recombinant human LDHA expressed in Escherichia coli […] preincubated for 15 mins followed by substrate addition and measured after 60 mins
[7] = biological target: T3, Tyrosine-protein phosphatase non-receptor type 11 (Homo sapiens) (UniProt Q06124); test: (§4) Inhibition of recombinant human SHP2 expressed in Escherichia coli […] preincubated for 15 mins followed by substrate addition and measured after 60 mins; in short: as §2
T3 sequence (whole entry): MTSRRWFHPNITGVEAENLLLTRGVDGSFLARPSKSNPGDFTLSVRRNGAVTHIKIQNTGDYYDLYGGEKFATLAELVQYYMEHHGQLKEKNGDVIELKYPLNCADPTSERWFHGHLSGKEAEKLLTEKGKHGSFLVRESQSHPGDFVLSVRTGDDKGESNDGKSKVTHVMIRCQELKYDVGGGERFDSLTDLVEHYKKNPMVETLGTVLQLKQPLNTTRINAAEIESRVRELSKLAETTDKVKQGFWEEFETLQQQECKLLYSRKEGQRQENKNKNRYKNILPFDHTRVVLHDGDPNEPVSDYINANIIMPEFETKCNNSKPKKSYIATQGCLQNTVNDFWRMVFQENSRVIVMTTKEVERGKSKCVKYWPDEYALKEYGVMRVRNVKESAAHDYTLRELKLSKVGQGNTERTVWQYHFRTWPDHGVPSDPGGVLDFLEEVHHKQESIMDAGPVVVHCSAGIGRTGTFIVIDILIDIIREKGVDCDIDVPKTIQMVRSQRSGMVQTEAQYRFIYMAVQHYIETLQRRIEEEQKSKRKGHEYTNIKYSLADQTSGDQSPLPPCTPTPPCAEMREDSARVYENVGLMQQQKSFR

[8] = biological target: T4, Tyrosine-protein phosphatase non-receptor type 1 (Homo sapiens) (UniProt P18031); test: (§5) Inhibition of recombinant human PTP1B expressed in Escherichia coli […] preincubated for 15 mins followed by substrate addition and measured after 60 mins; in short: as §2
T4 sequence (whole entry): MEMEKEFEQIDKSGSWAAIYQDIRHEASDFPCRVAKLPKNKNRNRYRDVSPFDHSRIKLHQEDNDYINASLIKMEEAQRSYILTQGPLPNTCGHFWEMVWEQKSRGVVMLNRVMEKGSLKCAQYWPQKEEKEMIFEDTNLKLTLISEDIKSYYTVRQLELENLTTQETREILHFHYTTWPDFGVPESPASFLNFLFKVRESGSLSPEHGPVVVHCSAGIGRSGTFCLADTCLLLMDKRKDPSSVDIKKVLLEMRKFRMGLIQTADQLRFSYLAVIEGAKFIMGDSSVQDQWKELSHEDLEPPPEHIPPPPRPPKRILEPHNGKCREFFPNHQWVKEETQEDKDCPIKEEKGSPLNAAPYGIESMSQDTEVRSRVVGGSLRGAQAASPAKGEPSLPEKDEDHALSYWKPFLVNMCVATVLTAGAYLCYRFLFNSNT

[9] = biological target: T5, Tyrosine-protein phosphatase non-receptor type 9 (Homo sapiens) (UniProt P43378); test: (§6) Inhibition of recombinant human MEG2 expressed in Escherichia coli […] preincubated for 15 mins followed by substrate addition and measured after 60 mins; in short: as §2
T5 sequence (whole entry): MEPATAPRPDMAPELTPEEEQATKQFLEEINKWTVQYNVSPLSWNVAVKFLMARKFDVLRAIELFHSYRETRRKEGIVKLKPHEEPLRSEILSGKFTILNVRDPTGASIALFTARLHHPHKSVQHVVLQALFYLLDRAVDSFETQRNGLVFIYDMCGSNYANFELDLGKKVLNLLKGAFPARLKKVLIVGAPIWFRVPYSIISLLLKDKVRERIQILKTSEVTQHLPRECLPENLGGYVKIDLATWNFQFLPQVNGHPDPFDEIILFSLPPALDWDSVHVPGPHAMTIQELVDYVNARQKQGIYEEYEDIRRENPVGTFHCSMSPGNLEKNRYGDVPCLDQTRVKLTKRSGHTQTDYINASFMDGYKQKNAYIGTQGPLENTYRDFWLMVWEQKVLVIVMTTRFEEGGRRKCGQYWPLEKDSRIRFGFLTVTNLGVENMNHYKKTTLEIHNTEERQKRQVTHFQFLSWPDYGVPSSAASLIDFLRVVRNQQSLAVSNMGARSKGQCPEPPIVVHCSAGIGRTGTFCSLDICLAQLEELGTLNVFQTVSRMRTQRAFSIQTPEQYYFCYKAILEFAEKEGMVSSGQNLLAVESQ

[10] = biological target: T6, Tyrosine-protein phosphatase non-receptor type 2 (Homo sapiens, UniProt P17706); test: as §1; in short: as §2
T6 sequence (P17706 whole entry): T1 sequence (whole entry)

[11] = biological target: T7, Tyrosine-protein phosphatase non-receptor type 11 (Homo sapiens, UniProt Q06124); test: as §4; in short: as §2
T7 sequence (Q06124 whole entry): T3 sequence (whole entry)

[12] = biological target: T8, Tyrosine-protein phosphatase non-receptor type 1 (Homo sapiens, UniProt P18031); test: as §5; in short: as §2
T8 sequence (P18031 whole entry): T4 sequence (whole entry)

[13] = biological target: T9, Tyrosine-protein phosphatase non-receptor type 9 (Homo sapiens, UniProt P43378); test: as §6; in short: as §2
T9 sequence (P43378 whole entry): T5 sequence (whole entry)

SMILES	inhibition [1]	inhibition of growth at 600 µM (Curvularia australiensis) [%]	inhibition [2]	inhibition [3]	EC50 [4] [µM]	inhibition of growth at 600 µM (Fusarium oxysporum) [%]	inhibition of growth at 600 µM (Pyricularia oryzae) [%]	inhibition of growth at 600 µM [5] [%]	inhibition [6]	inhibition [7]	inhibition [8]	inhibition [9]	IC50 [10] [µM]	IC50 [2] [µM]	IC50 [3] [µM]	IC50 [11] [µM]	IC50 [12] [µM]	IC50 [13] [µM]
C[C@@H]1C(=O)N/C(=C\c2ccccc2)c2nc3c(c(=O)n21)C=CC=CO3	inactive	< 50	inactive	inactive	50	< 50	< 50	< 50	inactive	inactive	inactive	inactive						
CO[C@@]1(Cc2ccccc2)NC(=O)[C@@H](C)n2c1nc1c(c2=O)C=CC=CO1	inactive	< 50	inactive	inactive	15	< 50	< 50	< 50	inactive	inactive	inactive	inactive						
CO[C@]1(Cc2ccccc2)NC(=O)[C@@H](C)n2c1nc1c(O)cccc1c2=O	inactive	< 50	inactive	inactive	5.1	< 50	< 50	< 50	inactive	inactive	inactive	inactive						
CC[C@@H](C)C1=C2N=C3OC=CC=C[C@]3(OC)C(=O)N2[C@@H](Cc2ccccc2)C(=O)N1		< 50			41	< 50	< 50	< 50	inactive				14 to 87	14 to 87	14 to 87	14 to 87	14 to 87	14 to 87
C[C@@H]1C(=O)N[C@](O)(Cc2ccccc2)c2nc3c(c(=O)n21)C=CC=CO3		< 50			47	< 50	< 50	< 50	inactive				14 to 87	14 to 87	14 to 87	14 to 87	14 to 87	14 to 87
C[C@@H]1C(=O)N[C@@](O)(Cc2ccccc2)c2nc3c(O)cccc3c(=O)n21	inactive	< 50	inactive	inactive	1.7	< 50	< 50	< 50	inactive	inactive	inactive	inactive						
CO[C@]1(Cc2ccccc2)NC(=O)[C@@H](C)n2c1nc1c(c2=O)C=CC=CO1	inactive	< 50	inactive	inactive	15	< 50	< 50	< 50	inactive	inactive	inactive	inactive						
C[C@@H]1C(=O)N[C@@](O)(Cc2ccccc2)c2nc3c(c(=O)n21)C=CC=CO3	inactive	< 50	inactive	inactive	16	< 50	< 50	< 50	inactive	inactive	inactive	inactive						
C[C@@H]1C(=O)N[C@](O)(Cc2ccccc2)c2nc3c(O)cccc3c(=O)n21	inactive	< 50	inactive	inactive	5.3	< 50	< 50	< 50	inactive	inactive	inactive	inactive						
